The results in this text go back to ChEMBL document CHEMBL4376872, “Scaffold Hopping of Natural Product Evodiamine: Discovery of a Novel Antitumor Scaffold with Excellent Potency against Colon Cancer” (J Med Chem, 2020).

Activity calls are given as the source filed them. No cut-off for these calls is given here.

The test system of one data set is PC-3. Nature of the data set: Antiproliferative activity against human PC3 cells assessed as reduction in cell viability incubated for 72 hrs by CCK8 assay. In kind it is functional, cell-based. The following applies: PC-3, 72 h. (In general: Tetrazolium assays rely on reduction of a dye to a coloured formazan, in cell work by metabolically active cells.)
The next data set deals with K562. Kind of data set: Antiproliferative activity against human K562 cells assessed as reduction in cell viability incubated for 72 hrs by CCK8 assay. In kind it is functional, cell-based. To be noted: K562, 72 h.
For another data set, the system named is BEL-7404 tumor cell line. Kind of data set: Antiproliferative activity against human Bel7404 cells assessed as reduction in cell viability incubated for 72 hrs by CCK8 assay. The following applies: BEL-7404, 72 h. In kind it is functional, cell-based.
The next data set has as its system A549. Kind of data set: Antiproliferative activity against human A549 cells assessed as reduction in cell viability incubated for 72 hrs by CCK8 assay. In kind it is functional, cell-based. The following applies: A549, 72 h.
The test system of the next data set is NCI-H446. Nature of the data set: Antiproliferative activity against human NCI-H446 cells assessed as reduction in cell viability incubated for 72 hrs by CCK8 assay. In kind it is functional, cell-based. To be noted: NCI-H446, 72 h.
Data set [1] has as its system HCT-116. Kind of data set: Antiproliferative activity against human HCT116 cells assessed as reduction in cell viability incubated for 72 hrs by CCK8 assay. In kind it is functional, cell-based. The following applies: HCT-116, 72 h.
Data set [2] in a line: Antiproliferative activity against human MV-3 cells assessed as reduction in cell viability incubated for 72 hrs by CCK8 assay. In kind it is functional, cell-based. To be noted: MV-3, 72 h.
Data set [3] in a line: Antiproliferative activity against human SW579 cells assessed as reduction in cell viability incubated for 72 hrs by CCK8 assay. In kind it is functional, cell-based. The following applies: SW579, 72 h.
A further data set relates to SK-HEP1. Kind of data set: Antiproliferative activity against human SKHEP1 cells assessed as reduction in cell viability incubated for 72 hrs by CCK8 assay. To be noted: SK-HEP1, 72 h. In kind it is functional, cell-based.
Data set [4] deals with T1, DNA topoisomerase 1 (Escherichia coli (strain K12)) (UniProt P06612).
T1 sequence (whole entry): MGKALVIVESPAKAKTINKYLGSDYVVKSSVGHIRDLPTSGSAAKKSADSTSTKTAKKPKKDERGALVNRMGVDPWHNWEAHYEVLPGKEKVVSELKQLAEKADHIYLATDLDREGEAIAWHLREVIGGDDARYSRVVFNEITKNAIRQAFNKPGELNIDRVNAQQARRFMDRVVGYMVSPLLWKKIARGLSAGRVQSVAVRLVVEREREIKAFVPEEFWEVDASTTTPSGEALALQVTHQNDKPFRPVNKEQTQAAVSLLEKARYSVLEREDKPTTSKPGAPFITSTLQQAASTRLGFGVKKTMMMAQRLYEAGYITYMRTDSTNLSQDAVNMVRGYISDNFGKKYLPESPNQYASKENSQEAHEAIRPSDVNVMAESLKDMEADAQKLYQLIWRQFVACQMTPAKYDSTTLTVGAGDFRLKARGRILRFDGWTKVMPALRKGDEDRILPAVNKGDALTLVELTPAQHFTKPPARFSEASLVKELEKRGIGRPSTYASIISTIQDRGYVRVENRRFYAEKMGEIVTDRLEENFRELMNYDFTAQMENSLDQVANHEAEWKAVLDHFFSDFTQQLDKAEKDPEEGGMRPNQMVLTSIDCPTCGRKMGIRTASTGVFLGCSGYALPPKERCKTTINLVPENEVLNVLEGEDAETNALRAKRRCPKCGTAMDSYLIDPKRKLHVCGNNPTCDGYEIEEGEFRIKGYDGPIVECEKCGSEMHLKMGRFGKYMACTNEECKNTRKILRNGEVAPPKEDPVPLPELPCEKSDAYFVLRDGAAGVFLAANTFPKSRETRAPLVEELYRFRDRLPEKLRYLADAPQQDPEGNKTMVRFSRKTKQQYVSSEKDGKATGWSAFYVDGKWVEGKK
Kind of data set: Poison activity at Escherichia coli Top1 assessed as increase in […] band intensity at 100 uM using supercoiled pUC19 plasmid DNA as substrate incubated for 30 mins by agarose gel electrophoresis analysis. In a few lines: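 Supercoiled pUC19 plasmid DNA incubated with Top1 and test compound at 100, 50, 25 and 12.5 μM. Lanes: DNA alone, DNA + Top1, and DNA + Top1 + camptothecin (100 μM) as reference. Products resolved on gel to follow Top1-mediated relaxation.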

A further data set relates to MDA-MB-435. Nature of the data set: Antiproliferative activity against human MDA-MB-435 cells assessed as reduction in cell viability incubated for 72 hrs by CCK8 assay. In kind it is functional, cell-based. The following applies: MDA-MB-435, 72 h.
Data set [5] is described as follows: Aqueous solubility of compound at pH 7.4. In kind it is physicochemical.
For data set [6], the system named is HCT-116. Nature of the data set: Antitumor activity against human HCT116 cells xenografted in mouse assessed as reduction in tumor growth at 16 mg/kg, ip qd for 21 days administration starting from 10 days after tumor cell implantation measured every 2 or 4 days till the end of the treatment period relative to control. In kind it is functional. The following applies: HCT-116, ip, read-out: TGI. In short, it runs like this: (§1)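 HCT116 xenografts in nude mice; intraperitoneal dosing on 21 consecutive days; tumour growth inhibition (TGI) versus untreated control, with body weight recorded. n = 6 mice per group; mean ± SEM; significance by Student's t test versus control.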
Background: In xenograft studies the graft and the host belong to different species.

Data set [7] in a line: Toxicity in mouse xenografted with human HCT116 cells assessed as reduction in body weight at 16 mg/kg, ip qd for 21 days administration starting from 10 days after tumor cell implantation measured every 2 or 4 days till the end of the treatment period. In kind it is organism-based. To be noted: in vivo. In short, it runs like this:
(§2)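 Nude mice bearing HCT116 xenografts were given intraperitoneal doses on 21 consecutive days, with n = 6 per group including an untreated control group. Body weight was recorded to assess toxicity. Data are mean ± SEM, compared with the control group by Student's t test.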

The subject of data set [8] is HCT-116. Nature of the data set: Antitumor activity against human HCT116 cells xenografted in mouse assessed as reduction in tumor growth at 0.5 mg/kg, ip qd for 21 days administration starting from 10 days after tumor cell implantation measured every 2 or 4 days till the end of the treatment period relative to control. The following applies: HCT-116, ip, read-out: TGI. In kind it is functional. In a few lines:
as §1

Data set [9] can be described thus: Toxicity in mouse xenografted with human HCT116 cells assessed as reduction in body weight at 0.5 mg/kg, ip qd for 21 days administration starting from 10 days after tumor cell implantation measured every 2 or 4 days till the end of the treatment period. In kind it is organism-based. To be noted: in vivo. In a few lines: as §2
For data set [10], the target named is T1, DNA topoisomerase 1 (Escherichia coli (strain K12)). Nature of the data set: Inhibition of Escherichia coli Top1 assessed as decrease in relaxation of supercoiled pBR322 plasmid DNA at 100 uM using supercoiled pBR322 plasmid DNA as substrate incubated for 15 mins by agarose gel electrophoresis analysis.
Data set [11] concerns the target DNA topoisomerase 2-alpha (Homo sapiens) (UniProt P11388). Kind of data set: Inhibition of human Top2alpha assessed as decrease in relaxation of supercoiled pBR322 plasmid DNA at 100 uM using supercoiled pBR322 plasmid DNA as substrate incubated for 30 mins by agarose gel electrophoresis analysis.

Chain of DNA topoisomerase 2-alpha (Homo sapiens) (P11388 whole entry): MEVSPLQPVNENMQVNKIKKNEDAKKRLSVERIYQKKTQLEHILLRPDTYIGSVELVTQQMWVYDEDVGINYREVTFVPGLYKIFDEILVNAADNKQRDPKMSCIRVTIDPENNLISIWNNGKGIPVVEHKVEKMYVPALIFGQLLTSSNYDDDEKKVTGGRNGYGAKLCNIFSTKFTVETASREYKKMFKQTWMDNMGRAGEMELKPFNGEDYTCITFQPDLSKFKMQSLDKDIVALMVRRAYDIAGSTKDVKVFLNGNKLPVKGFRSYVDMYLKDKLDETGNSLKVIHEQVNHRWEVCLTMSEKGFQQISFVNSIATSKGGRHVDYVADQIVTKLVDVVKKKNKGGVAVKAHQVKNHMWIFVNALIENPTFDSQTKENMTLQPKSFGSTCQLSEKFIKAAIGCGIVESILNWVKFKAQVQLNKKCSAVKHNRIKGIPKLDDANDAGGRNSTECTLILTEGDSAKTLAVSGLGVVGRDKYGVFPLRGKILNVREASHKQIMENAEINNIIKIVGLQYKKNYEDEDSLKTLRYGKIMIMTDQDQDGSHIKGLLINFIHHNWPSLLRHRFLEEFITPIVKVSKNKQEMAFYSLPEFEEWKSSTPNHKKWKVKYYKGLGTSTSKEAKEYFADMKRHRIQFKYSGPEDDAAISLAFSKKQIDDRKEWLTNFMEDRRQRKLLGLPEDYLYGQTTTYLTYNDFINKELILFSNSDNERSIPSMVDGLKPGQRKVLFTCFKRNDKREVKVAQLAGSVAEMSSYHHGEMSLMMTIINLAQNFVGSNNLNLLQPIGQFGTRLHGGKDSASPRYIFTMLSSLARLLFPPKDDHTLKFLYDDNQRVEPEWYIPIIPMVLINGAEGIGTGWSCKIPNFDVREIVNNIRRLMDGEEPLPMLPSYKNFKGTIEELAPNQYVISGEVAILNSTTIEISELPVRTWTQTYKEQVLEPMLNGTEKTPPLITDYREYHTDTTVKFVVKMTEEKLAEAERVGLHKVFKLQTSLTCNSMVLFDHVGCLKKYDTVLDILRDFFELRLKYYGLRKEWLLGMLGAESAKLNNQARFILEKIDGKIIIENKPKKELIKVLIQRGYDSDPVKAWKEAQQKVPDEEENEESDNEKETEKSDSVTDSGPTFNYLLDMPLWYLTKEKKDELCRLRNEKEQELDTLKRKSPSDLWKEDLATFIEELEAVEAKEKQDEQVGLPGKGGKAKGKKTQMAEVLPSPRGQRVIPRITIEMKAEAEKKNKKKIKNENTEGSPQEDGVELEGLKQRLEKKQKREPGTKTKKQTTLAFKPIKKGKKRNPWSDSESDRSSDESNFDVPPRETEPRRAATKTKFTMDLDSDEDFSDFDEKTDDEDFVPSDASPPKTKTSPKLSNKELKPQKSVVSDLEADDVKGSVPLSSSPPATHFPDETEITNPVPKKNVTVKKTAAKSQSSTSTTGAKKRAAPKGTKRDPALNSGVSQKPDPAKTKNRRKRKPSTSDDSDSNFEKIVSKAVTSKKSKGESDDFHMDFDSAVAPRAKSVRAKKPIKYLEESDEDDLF

In general, IC50 refers to the midpoint of a concentration-inhibition curve. `CC[C@@]1(O)C(=O)OCc2c1cc1n(c2=O)Cc2cc3ccccc3nc2-1` [CAMPTOTHECIN]: the IC50 is 2400 nM in the data set on PC-3; under 3 nM in the data set with K562; 400 nM in the data set with BEL-7404 tumor cell line; 2800 nM with A549; over 200000 nM with NCI-H446; 20 nM in the data set with HCT-116 [1]. Moreover, the IC50 in data set [2] stood at 3 nM; in data set [3] it was 700 nM; with SK-HEP1, 900 nM; with MDA-MB-435, 2700 nM. For the same compound, in [4], the result was Active.
For orientation: solubility means the dissolved amount per volume that the medium holds. Read a low solubility as a poorly soluble substance. Consider `COc1ccc2c(c1)cc1n2CCn2c-1[n+](C)c1ccc(F)cc1c2=O`, for which the concentration in solution in [5] (solubility) came to 850 µg/mL. The inhibition in vivo at 16 mg/kg in the data set on HCT-116 [6] was 66.6%. For the same compound, the IC50 in the data set on A549 was over 200000 nM; with HCT-116 [1] it was 87200 nM; in the data set on MDA-MB-435, over 200000 nM. The Activity result in data set [7] is “Non-Toxic”.
In the case of `CC[C@@]1(O)C(=O)OCc2c1cc1n(c2=O)Cc2cc3c(CN(C)C)c(O)ccc3nc2-1` [TOPOTECAN], the inhibition in vivo at 0.5 mg/kg with HCT-116 [8] amounted to 68.5%. Also, the Activity entry in [9] is reported as “Toxic”.
For `CN1c2ccccc2C(=O)N2CCn3c(cc4ccccc43)C21` (centres undefined), the inhibition entry in data set [10] was “Active”. The figures for the 50% inhibitory concentration (IC50) in the data set with A549, with HCT-116 [1] and in the data set on MDA-MB-435 were 21500 nM, 47500 to 48500 nM and over 200000 nM, respectively. Also, in data set [11], the inhibition entry is “inactive”.
